Bioassay records from PubChem BioAssay.
MEKK3 PB1 HTS – modulators (inhibitors or enhancers) of MEK5 binding to human MEKK3 PB1 domain; AID 1529; bead-based flow cytometry, Alexa488-MEK5 binding to MEKK3; actives lie on both sides; 0 = blocked by unlabeled MEK5, 100 = vehicle; actives 1.4% (n = 290,000); binding response (% of control), % at 10 µM; Q99759;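 active = binding response more than 3 SD above or below the average of its plate-row segment, actives on both sides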;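 note: Alexa488 bead fluorescence after subtracting the streptavidin-only scavenger bead signal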
Target sequence (Q99759 whole entry, looked up, the tested form may be a part): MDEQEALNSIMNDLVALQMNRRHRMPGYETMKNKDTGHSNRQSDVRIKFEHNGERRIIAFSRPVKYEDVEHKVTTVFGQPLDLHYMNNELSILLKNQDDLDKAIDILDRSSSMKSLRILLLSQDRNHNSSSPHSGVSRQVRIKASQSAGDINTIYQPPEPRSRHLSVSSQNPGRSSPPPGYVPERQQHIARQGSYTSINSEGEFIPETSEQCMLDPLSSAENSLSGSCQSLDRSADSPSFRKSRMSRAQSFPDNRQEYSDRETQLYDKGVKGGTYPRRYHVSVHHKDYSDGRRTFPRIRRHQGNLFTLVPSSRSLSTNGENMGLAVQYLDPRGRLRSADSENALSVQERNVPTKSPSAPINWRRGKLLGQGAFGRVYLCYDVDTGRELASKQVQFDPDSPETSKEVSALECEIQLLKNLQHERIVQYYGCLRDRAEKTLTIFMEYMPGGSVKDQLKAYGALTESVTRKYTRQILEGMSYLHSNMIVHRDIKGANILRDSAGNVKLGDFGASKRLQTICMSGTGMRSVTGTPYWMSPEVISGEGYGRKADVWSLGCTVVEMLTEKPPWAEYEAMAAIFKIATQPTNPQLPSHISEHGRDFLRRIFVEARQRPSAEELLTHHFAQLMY
MEKK2 WT-MEK5 – raises or lowers MEK5 binding to wildtype human MEKK2 PB1 domain; Q9Y2U5; binding response (% of control), % at 10 µM; bead flow cytometry, Alexa488-MEK5 binding to MEKK2 WT; actives lie on both sides; actives 1.1% (n = 290,000); in the data active = binding response below about 67% or above about 130%
T cruzi repl – T. cruzi replication inhibition. T. cruzi beta-gal in NIH3T3, luminescence, 90 h. inhibition, % (no concentration beside the values). actives 1.4% (n = 300,000). AID 1885;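 active = mean inhibition across valid replicates above about 55%, limit read from the data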;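 note: signal also drops with host cell toxicity which is not excluded here; 0% = plate median of DMSO wells and 100% = zero luminescence signal; higher percent means less beta-gal luminescence so fewer parasites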
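assay system = mouse NIH/3T3 fibroblasts infected with β-gal-expressing T. cruzi Tulahuen C4 | input = 5,000 NIH/3T3 host cells per well | buffer or medium = DMEM plus 2% FBS | timing = 3 h host attachment, then at least 90 h co-culture | measured by = GalScreen luminescence, 60 min | evaluation = luminescence reflecting intracellular parasite burden, expressed as percent inhibition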
NS3 helicase inh – inhibitors of Hepatitis C virus NS3 helicase; NS3 helicase DNA unwinding, Cy5 molecular beacon fluorescence; inhibition, % at 10.9 µM; actives 0.56% (n = 290,000); AID 1800;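 active = inhibition above the mean of all tested compounds plus 3 SD, set per campaign, cut at about 35% in these data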;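 note: 0% = DMSO wells and 100% = thioflavine S control wells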
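Control set: DMSO versus 110 µM thioflavine S; Material: NS3 helicase fragment of HCV; Measured by: Cy5 fluorescence at 0 and 60 min, beacon hairpin quenching; Read-out basis: percent inhibition from t60/t0 fluorescence ratio; Times: reaction time 60 min, 25 °C; Repeats: single replicate; Compound dosing: single dose, 10.9 µM nominal final, DMSO 0.8% final.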
MEKK2 mut-MEK5 – signal of MEK5 binding to mutant human MEKK2 PB1 domain. bead flow cytometry, Alexa488-MEK5 binding to MEKK2 mutant. percent response, % at 10 µM. actives 0.35% (n = 290,000); in the data active = percent response above about 24%, passing the limit was not always enough
DNA FID counter – displaces DNA intercalator in HCV helicase counter-screen; DNA fluorescent intercalator displacement, fluorescence; inhibition, % at 7.9 µM; actives 0.17% (n = 290,000); AID 1845; in the data active = inhibition above about 37%;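 note: 0% = vehicle and 100% = reference compound; higher means more ethidium bromide displaced from hairpin DNA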
* hit, by the source's call; . = no result shown. In the library only some 4.1% were active in any assay of this set; here they are far more common.

SMILES | MEKK3 PB1 HTS | MEKK2 WT-MEK5 | T cruzi repl | NS3 helicase inh | MEKK2 mut-MEK5 | DNA FID counter
NS(=O)(=O)c1ccc(CNC(=S)NC2CC2)cc1 | 102.0 | 104.0 | -6.6 | -11.1 | 2.0 | 1.7
Cc1cc(C)cc(NC(=O)[C@H](Cc2c[nH]c3ccccc23)NC(=O)[C@@H]2Cc3ccccc3CN2)c1 | 96.0 | 99.0 | 17.6 | -83.3 | -1.0 | 39.6*
O=C(NC1CCN(Cc2ccccc2)CC1)c1ccccc1 | 104.0 | 109.0 | 56.0* | -0.3 | 5.0 | -5.3
CC(C)(C)c1ccc(C(=O)NNc2cc(N3CCCCC3)nc(N3CCCCC3)n2)cc1 | 102.0 | 95.0 | 93.2* | 1.3 | 0.0 | -4.8
Cc1cccc(OCc2n(CC(=O)OC3CC(C)CCC3C(C)C)c3ccccc3[n+]2C)c1 (stereo unspecified) | 103.0 | 183.0* | 64.5* | -67.2 | 30.0 | 31.0
CCNC(=O)COC(=O)CNC(=O)c1cc(Cl)cc([N+](=O)[O-])c1 | 97.0 | 96.0 | 1.2 | -6.8 | -1.0 | -2.2
Clc1ccc(CSc2ccc(-c3ccccn3)nn2)cc1 | . | . | 67.8* | -9.5 | . | -0.8
N#CC1=C(N)Oc2c(ccc3ccccc23)C1c1ccsc1 (stereo unspecified) | . | . | 75.4* | 14.4 | . | -0.2
CC(=O)Nc1ccc(NC(=O)C(C)Sc2n[nH]c(=O)n2Cc2ccccc2)cc1 (stereo unspecified) | 99.0 | 99.0 | -12.6 | -1.5 | -5.0 | -14.9
O=S(=O)(Cc1ccccc1Cl)NCCc1ccc(F)cc1 | 104.0 | 103.0 | -14.5 | 10.2 | 6.0 | -10.8
COc1ccc(-c2nc(CN3CCCC(C(=O)NC4CCCC4)C3)c(C)o2)cc1 (stereo unspecified) | 108.0 | 117.0 | 38.8 | -4.8 | 3.0 | 4.8
Fc1ccccc1N1CCN(C2CCCN(Cc3cccc(C(F)(F)F)c3)C2)CC1 (stereo unspecified) | 102.0 | 107.0 | 71.6* | -15.2 | 4.0 | -3.1
Cc1ccc(N/C(N)=N/c2nc(C)cc(C)n2)cc1 | 94.0 | 94.0 | 31.7 | 11.9 | -4.0 | -3.1
O=C(/C=C/c1cccc(O)c1)c1ccc(N2CCOCC2)cc1 | 85.0 | -4.0* | -6.9 | 9.1 | -15.0 | -14.6
Cn1nccc1C(=O)Oc1ccc(/C=N/NC(=O)c2ccccc2O)cc1 | 100.0 | 96.0 | -18.3 | -11.8 | -4.0 | -2.5
COc1ccccc1C1CC(c2cccc(NS(C)(=O)=O)c2)=NN1S(=O)(=O)c1ccccc1 (stereo unspecified) | 88.0 | 91.0 | -2.7 | -9.4 | -14.0 | -29.5
CN(C)CCN(C(=O)c1ccc(S(=O)(=O)N(C)c2ccccc2)cc1)c1nc2cc3c(cc2s1)OCO3 | 104.0 | 126.0 | 57.1* | -25.2 | 17.0 | 5.9
COc1cccc(C(c2nnnn2CS(=O)(=O)c2ccc(C)cc2)N2CCN(C)CC2)c1OC (stereo unspecified) | 104.0 | 109.0 | -3.8 | -26.1 | 5.0 | 40.9*
Cc1ccc2nc(N(CCCN(C)C)C(=O)c3ccc(S(=O)(=O)N4CCc5ccccc5C4)cc3)sc2c1 | 113.0 | 223.0* | 28.2 | -36.5 | 55.0* | 28.1
Cc1ccc(N2C(=O)N(CC(=O)Nc3ccc(C)c(C)c3)C(=O)C2C)cc1 (stereo unspecified) | . | . | -11.7 | . | . | .
C#CCOCCOCCOCCNc1nc(N2CCN(C(=O)[C@H](Cc3cc4ccccc4[nH]3)n3cc([C@@H](N)Cc4ccc(O)cc4)nn3)CC2)nc(N2CCN(C(=O)[C@H](Cc3cc4ccccc4[nH]3)n3cc([C@@H](N)CC(C)C)nn3)CC2)n1 | 98.0 | 201.0* | . | . | 54.0* | .
CC1=C(C(N)=O)C(c2cccs2)NC(=O)N1 (stereo unspecified) | 84.0 | 78.0 | -4.6 | -2.3 | -28.0 | -4.4
CN(C)CCCN(C(=O)c1ccc(S(=O)(=O)N(C)C)cc1)c1nc2ccc(F)cc2s1 | 102.0 | 112.0 | 67.3* | -3.7 | 13.0 | 10.1
CCCN(Cc1nnc(-c2ccccc2Cl)o1)C(=O)c1cc([N+](=O)[O-])cc([N+](=O)[O-])c1 | 107.0 | 105.0 | 68.2* | 1.1 | 5.0 | -22.1
COc1ccc(/C=C2\SC(=S)N(CCC(=O)Nc3ccc(O)cc3)C2=O)cc1 | 99.0 | 98.0 | -13.5 | 13.0 | 3.0 | -9.5
Oc1[nH]c2ccccc2c1N=NC(=S)NCC1CCCO1 (stereo unspecified) | 103.0 | 90.0 | -20.2 | 2.9 | 12.0 | -6.0
